Data on 14 compounds can be found in ChEMBL document CHEMBL1833903, “Isomeric acetoxy analogs of celecoxib and their evaluation as cyclooxygenase inhibitors” (Bioorg Med Chem Lett, 2011).

The subject of experiment [1] is Rattus norvegicus. The experiment is described as follows: Antiinflammatory activity in po dosed rat assessed as inhibition of carrageenan-induced hind paw edema measured after 3 hrs post dose. Type of experiment: functional. The essentials:
(§1)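 Male Sprague-Dawley rats; paw edema induced with carrageenan; test compound given orally at the stated dose. Edema inhibition read 3 h after dosing, as a mean of n = 4. ED50 values were derived where determined.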
(In general: The carrageenan paw model is a standard test of acute inflammation.)

For experiment [2], the target named is T1, Prostaglandin G/H synthase 1 (Ovis aries, UniProt P05979).
T1 sequence (P05979 whole entry): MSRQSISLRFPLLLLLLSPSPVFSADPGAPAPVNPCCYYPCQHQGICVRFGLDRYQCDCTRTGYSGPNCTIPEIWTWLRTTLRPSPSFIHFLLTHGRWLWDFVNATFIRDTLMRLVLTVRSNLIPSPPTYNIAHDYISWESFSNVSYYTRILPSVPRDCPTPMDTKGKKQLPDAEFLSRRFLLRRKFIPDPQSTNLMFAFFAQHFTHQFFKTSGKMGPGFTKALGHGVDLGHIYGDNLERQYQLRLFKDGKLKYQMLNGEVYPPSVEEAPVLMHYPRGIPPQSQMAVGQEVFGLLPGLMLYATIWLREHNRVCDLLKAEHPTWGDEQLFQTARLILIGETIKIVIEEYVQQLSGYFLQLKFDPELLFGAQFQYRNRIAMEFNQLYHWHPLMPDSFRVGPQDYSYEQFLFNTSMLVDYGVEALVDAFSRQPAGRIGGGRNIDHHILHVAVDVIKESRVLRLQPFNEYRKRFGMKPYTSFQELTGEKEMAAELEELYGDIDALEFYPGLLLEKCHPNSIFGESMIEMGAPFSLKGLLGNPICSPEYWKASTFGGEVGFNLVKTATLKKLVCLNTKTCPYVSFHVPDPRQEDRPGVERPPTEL
Briefly: Inhibition of ovine COX1 by enzyme immuno assay.

The subject of experiment [3] is Rattus norvegicus. The experiment is described as follows: Antiinflammatory activity in rat assessed as inhibition of carrageenan-induced hind paw edema at 10 mg/kg, po measured after 3 hrs post dose. On the set-up: dose 10 mg/kg. The experiment is classed as functional, organism-based. The essentials: as §1
Experiment [4] deals with Rattus norvegicus. The experiment is described as follows: Antiinflammatory activity in rat assessed as inhibition of carrageenan-induced hind paw edema at 50 mg/kg, po measured after 3 hrs post dose. Type of experiment: functional, organism-based. On the set-up: dose 50 mg/kg. The essentials: as §1

Calls of active or inactive are those of the source. The calls are words filed in the database; no cut-off is given here. Where only a bound is given, the exact number is not on record here.

Consider `CC(C)Cc1ccc(C(C)C(=O)O)cc1` (centres undefined) [IBUPROFEN], for which the ED50 – broadly, the dose that gives a 50% effect, or the effect in half of the subjects – with Rattus norvegicus [1] was found to be 67.4 mg/kg.

As to `CC(=O)Oc1cccc(-c2cc(C(F)(F)F)nn2-c2ccc(S(C)(=O)=O)cc2)c1`, in experiment [2], the 50% inhibitory concentration (IC50) (usually the midpoint of a concentration-inhibition curve) was over 100 µM.

Turning to `CC(=O)Oc1cc(-c2cc(C(F)(F)F)nn2-c2ccc(S(C)(=O)=O)cc2)ccc1C`, the inhibition entry in the experiment with Rattus norvegicus [3] was “inactive”.

Compound `Cc1ccc(-c2cc(C(F)(F)F)nn2-c2ccc(S(N)(=O)=O)cc2)c(O)c1` had an IC50 in experiment [2] of 36 µM. Also, in the experiment with Rattus norvegicus [3], the inhibition result is “inactive”.

For the compound `CC(=O)Oc1ccccc1C(=O)O` [ASPIRIN], the 50% effective dose (ED50) with Rattus norvegicus [1] was 129 mg/kg.

`CC(=O)Oc1cccc(-c2cc(C(F)(F)F)nn2-c2ccc(S(N)(=O)=O)cc2)c1` displayed a concentration for half-maximal inhibition (IC50) in experiment [2] of over 100 µM.

In experiment [2], `CC(=O)Oc1cc(C)ccc1-c1cc(C(F)(F)F)nn1-c1ccc(S(N)(=O)=O)cc1` gave a 50% inhibitory concentration (IC50) of over 100 µM. In addition, the inhibition entry with Rattus norvegicus [4] was “inactive”.

`CC(=O)Oc1ccccc1-c1cc(C(F)(F)F)nn1-c1ccc(S(N)(=O)=O)cc1`: the IC50 in experiment [2] was over 100 µM.

In turn, `CC(=O)Oc1cc(-c2cc(C(F)(F)F)nn2-c2ccc(S(N)(=O)=O)cc2)ccc1C` returned a half-maximal inhibitory concentration (IC50) in experiment [2] of over 100 µM. Also, in the experiment with Rattus norvegicus [4], the inhibition result was “inactive”.

For the compound `CC(=O)Oc1ccc(-c2cc(C(F)(F)F)nn2-c2ccc(S(C)(=O)=O)cc2)cc1`, in experiment [2], the 50% inhibitory concentration (IC50) turned out to be 80.3 µM.

`CC(=O)Oc1cc(C)ccc1-c1cc(C(F)(F)F)nn1-c1ccc(S(C)(=O)=O)cc1`: the IC50 in experiment [2] is over 100 µM.

With `CC(=O)Oc1ccc(-c2cc(C(F)(F)F)nn2-c2ccc(S(N)(=O)=O)cc2)cc1`, the IC50 in experiment [2] was over 100 µM. The inhibition result in the experiment with Rattus norvegicus [4] was “inactive”.

On to `CC(=O)Oc1cc(F)ccc1-c1cc(C(F)(F)F)nn1-c1ccc(S(C)(=O)=O)cc1`, for which the IC50 in experiment [2] was over 100 µM.

Consider `CC(=O)Oc1cc(F)ccc1-c1cc(C(F)(F)F)nn1-c1ccc(S(N)(=O)=O)cc1`, for which inhibition in experiment [2] was half-maximal at 0.7 µM (IC50). The ED50 with Rattus norvegicus [1] (Rattus norvegicus, po, 3 h, read-out: ED50) came out at 42.3 mg/kg.
